Values joined by “and” are separate entries in the source; they are usually repeats but may differ in a detail not shown here. Equal entries are not always repeated. Active and inactive are the calls of the source. The rule behind the calls is not given here.
Experiments:
Rattus norvegicus [1] = test: Tested for in vivo inhibition of galactitol accumulation in the sciatic nerve of galactose-fed rats at the dose of 47 (mg/kg/day); type: functional
Summary of the method: (§1)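 Rats were given a 20% galactose diet for 4 days, with the test compound administered in the diet. Sciatic nerve galactitol accumulation was measured, and activity is given as % inhibition at the stated daily dose (mg/kg/day). Values are mean ± SEM, n = 6 animals; p < 0.01 unless indicated. NS means no significant inhibition of polyol accumulation.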

[2] = target: Aldo-keto reductase family 1 member B1 (Bos taurus) (UniProt P16116); test: Inhibition of aldose reductase activity in partially purified bovine lens preparation at 10e-5 M
Summary of the method: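 Partially purified bovine lens aldose reductase. Reduction of DL-glyceraldehyde substrate followed spectrophotometrically. Activity expressed as average inhibition at the tested concentrations, 1×10^-5, 1×10^-6, 1×10^-7 and 4×10^-6 M as printed; IC50 in M where given.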

Rattus norvegicus [3] = test: Tested for in vivo inhibition of galactitol accumulation in the lens of galactose-fed rats at the dose of 47 (mg/kg/day); NS=Not significant; type: functional, organism-based; conditions: Lens of camera-type eye
Rattus norvegicus [4] = test: Tested for in vivo inhibition of galactitol accumulation in the lens of galactose-fed rats at the dose of 56.1 (mg/kg/day); type: functional, Lens of camera-type eye
Summary of the method: (§2)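 Galactosemic rats were fed 20% galactose for 4 days, with the compound mixed into the diet. […] galactitol accumulation was measured, and activity is given as % inhibition at the stated daily dose (mg/kg/day). Values are mean ± SEM of six animals; p < 0.01 unless indicated. NS means no significant inhibition of polyol accumulation.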

Rattus norvegicus [5] = test: Tested for in vivo inhibition of galactitol accumulation in the sciatic nerve of galactose-fed rats at the dose of 56.1 (mg/kg/day); type: functional
Summary of the method: (§3)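 Rats fed a 20% galactose diet for 4 days, with test compound given in the diet at the stated daily dose (mg/kg/day). Read-out is inhibition of galactitol (polyol) accumulation in sciatic nerve. Values are % inhibition, mean ± SEM of six animals; p < 0.01 unless marked (some p < 0.05). NS = no significant inhibition of polyol accumulation. Tolrestat was the reference standard.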

Rattus norvegicus [6] = test: Tested for in vivo inhibition of galactitol accumulation in the sciatic nerve of galactose-fed rats at the dose of 27.5 (mg/kg/day); type: functional; summary of the method: as §1
Rattus norvegicus [7] = test: Tested for in vivo inhibition of galactitol accumulation in the lens of galactose-fed rats at the dose of 27.5 (mg/kg/day); type: functional, Lens of camera-type eye
Rattus norvegicus [8] = test: Tested for in vivo inhibition of galactitol accumulation in the lens of galactose-fed rats at the dose of 50.5 (mg/kg/day); type: functional, Lens of camera-type eye
Rattus norvegicus [9] = test: Tested for in vivo inhibition of galactitol accumulation in the sciatic nerve of galactose-fed rats at the dose of 50.5 (mg/kg/day); type: functional; summary of the method: as §3
Rattus norvegicus [10] = test: Tested for in vivo inhibition of galactitol accumulation in the lens of galactose-fed rats at the dose of 25.4 (mg/kg/day); NS=Not significant; type: functional, organism-based; conditions: Lens of camera-type eye
Rattus norvegicus [11] = test: Tested for in vivo inhibition of galactitol accumulation in the sciatic nerve of galactose-fed rats at the dose of 25.4 (mg/kg/day); type: functional; summary of the method: as §1
Rattus norvegicus [12] = test: Tested for in vivo inhibition of galactitol accumulation in the sciatic nerve of galactose-fed rats at the dose of 25 (mg/kg/day); type: functional; summary of the method: as §1
Rattus norvegicus [13] = test: Tested for in vivo inhibition of galactitol accumulation in the lens of galactose-fed rats at the dose of 86.1 (mg/kg/day); type: functional, Lens of camera-type eye; summary of the method: as §2
Rattus norvegicus [14] = test: Tested for in vivo inhibition of galactitol accumulation in the lens of galactose-fed rats at the dose of 25 (mg/kg/day); type: functional, Lens of camera-type eye
Rattus norvegicus [15] = test: Tested for in vivo inhibition of galactitol accumulation in the sciatic nerve of galactose-fed rats at the dose of 50.9 (mg/kg/day); type: functional; summary of the method: as §3
Rattus norvegicus [16] = test: Tested for in vivo inhibition of galactitol accumulation in the lens of galactose-fed rats at the dose of 50.9 (mg/kg/day); type: functional, Lens of camera-type eye
Rattus norvegicus [17] = test: Tested for in vivo inhibition of galactitol accumulation in the sciatic nerve of galactose-fed rats at the dose of 55.4 (mg/kg/day); type: functional; summary of the method: as §3
Rattus norvegicus [18] = test: Tested for in vivo inhibition of galactitol accumulation in the lens of galactose-fed rats at the dose of 57.2 (mg/kg/day); type: functional, Lens of camera-type eye; summary of the method: as §2
Rattus norvegicus [19] = test: Tested for in vivo inhibition of galactitol accumulation in the sciatic nerve of galactose-fed rats at the dose of 57.2 (mg/kg/day); type: functional; summary of the method: as §3
Rattus norvegicus [20] = test: Tested for in vivo inhibition of galactitol accumulation in the lens of galactose-fed rats at the dose of 1.1 (mg/kg/day); NS=Not significant; type: functional, organism-based; conditions: Lens of camera-type eye
Rattus norvegicus [21] = test: Tested for in vivo inhibition of galactitol accumulation in the lens of galactose-fed rats at the dose of 27.1 (mg/kg/day); type: functional, Lens of camera-type eye
Rattus norvegicus [22] = test: Tested for in vivo inhibition of galactitol accumulation in the sciatic nerve of galactose-fed rats at the dose of 1.1 (mg/kg/day); type: functional; summary of the method: as §1
Rattus norvegicus [23] = test: Tested for in vivo inhibition of galactitol accumulation in the sciatic nerve of galactose-fed rats at the dose of 27.1 (mg/kg/day); type: functional; summary of the method: as §1

In the case of `COC(=O)NC(=O)CC1C(=O)N(C)C(=O)c2ccc(F)cc21` (stereo not given), the Inhibition (Rattus norvegicus [1]) is reported as 58%, the inhibition [2] is reported as 71% and the inhibition (Rattus norvegicus [3]) is reported as “inactive”.
For `NN1C(=O)CC2(C1=O)C(=O)N(Cc1ccc(Br)cc1F)C(=O)c1ccccc12` (stereo not given), the Inhibition (Rattus norvegicus [4]) was 82%, the Inhibition (Rattus norvegicus [5]) was 72% and the inhibition [2] was “inactive”.
For `CN1C(=O)c2ccc(Br)cc2C2(CC(=O)N2)C1=O` (stereo not given), the Inhibition (Rattus norvegicus [6]) was 54% and the Inhibition (Rattus norvegicus [7]) was 36%.
`NN1C(=O)CC2(C1=O)C(=O)N(Cc1ccc(Br)cc1F)C(=O)c1ccc(F)cc12` (stereo not given) was tested, and the Inhibition (Rattus norvegicus [8]) was 54%, the Inhibition (Rattus norvegicus [9]) was 75% and the inhibition [2] was “inactive”.
With `COC(=O)NC(=O)CC1C(=O)N(Cc2ccc(Br)cc2F)C(=O)c2cc(OC)ccc21` (stereo not given) the inhibition (Rattus norvegicus [10]) was “inactive” and the Inhibition (Rattus norvegicus [11]) was 68%.
For `COC(=O)NC(=O)CC1C(=O)N(C)C(=O)c2ccc(Cl)cc21` (stereo not given), the inhibition [2] was 65%, the Inhibition (Rattus norvegicus [12]) was 53% and the Inhibition (Rattus norvegicus [13]) was 54% and 81%. The Inhibition (Rattus norvegicus [14]) was 24%.
In the case of `CCC(CC)=NN1C(=O)CC2(C(=O)N(Cc3ccc(Br)cc3F)C(=O)c3ccccc32)C1=O` (stereo not given), the Inhibition (Rattus norvegicus [15]) is reported as 98%, the inhibition [2] is reported as “inactive” and the Inhibition (Rattus norvegicus [16]) is reported as 71%.
`CN1C(=O)CC2(C(=O)N(Cc3ccc(Br)cc3F)C(=O)c3ccccc32)C(=O)N1C` (stereo not given) was tested, and the Inhibition (Rattus norvegicus [17]) was 76% and the inhibition [2] was “inactive”.
In the case of `CC(=O)NN1C(=O)CC2(C(=O)N(Cc3ccc(Br)cc3F)C(=O)c3ccccc32)C1=O` (stereo not given), the inhibition [2] is reported as “inactive”, the Inhibition (Rattus norvegicus [18]) is reported as 25% and the Inhibition (Rattus norvegicus [19]) is reported as 73%.
With `CC(C)=NN1C(=O)CC2(C(=O)N(Cc3ccc(Br)cc3F)C(=O)c3ccc(F)cc32)C1=O` (stereo not given) the inhibition (Rattus norvegicus [20]) was “inactive”, the Inhibition (Rattus norvegicus [21]) was 58% and the inhibition [2] was “inactive”. The Inhibition (Rattus norvegicus [22]) was 47% and the Inhibition (Rattus norvegicus [23]) was 84%.

Source: ChEMBL document CHEMBL1127562, “N-substituted spirosuccinimide, spiropyridazine, spiroazetidine, and acetic acid aldose reductase inhibitors derived from isoquinoline-1,3-diones. 2” (J Med Chem, 1994)
